From ChEMBL document CHEMBL5120943, “Discovery of Novel Pyrazolopyrimidines as Potent, Selective, and Orally Bioavailable Inhibitors of ALK2” (ACS Med Chem Lett, 2022)
Active and inactive are the calls of the source. The calls are words filed in the database; no cut-off is given here.

Tests used:
Activin receptor type-1 [1] = molecular target: T1, Activin receptor type-1 (Homo sapiens, UniProt Q04771); test: Inhibition of human recombinant N-terminal GST tagged ALK2 (147 to end residues) expressed in baculovirus infected in Sf9 cells assessed as loss of peptide phosphorylation activity using peptide substrate in presence of ATP and measured after 3 hrs by HTRF assay
T1 sequence (Q04771 whole entry): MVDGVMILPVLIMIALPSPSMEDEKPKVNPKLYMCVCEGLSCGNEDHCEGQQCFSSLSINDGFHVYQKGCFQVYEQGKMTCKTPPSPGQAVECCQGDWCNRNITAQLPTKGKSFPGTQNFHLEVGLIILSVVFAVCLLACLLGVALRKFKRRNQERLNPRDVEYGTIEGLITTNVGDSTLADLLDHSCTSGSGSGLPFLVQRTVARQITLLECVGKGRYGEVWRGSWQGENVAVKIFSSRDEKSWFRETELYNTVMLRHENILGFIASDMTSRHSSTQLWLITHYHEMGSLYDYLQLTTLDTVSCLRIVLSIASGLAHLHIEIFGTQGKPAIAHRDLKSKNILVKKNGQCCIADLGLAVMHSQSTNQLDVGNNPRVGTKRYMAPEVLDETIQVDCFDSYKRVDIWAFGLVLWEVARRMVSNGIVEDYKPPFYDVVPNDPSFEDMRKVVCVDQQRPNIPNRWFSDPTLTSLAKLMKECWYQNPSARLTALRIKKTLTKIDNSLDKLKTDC
Outline: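 HTRF activity assay measuring loss of ALK2 phosphorylation of a peptide substrate. IC50 values were determined.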

[2] = Apparent permeability across apical to basolateral side in human Caco-2 cells at 50 uM incubated for 120 mins by LC/MS/MS analysis
Hepcidin = molecular target: T2, Hepcidin (Homo sapiens, UniProt P81172); test: Inhibition of Hepcidin in human Huh-7 cells assessed as inhibition of BMP-7 induced hepcidin production incubated for 16 to 24 hrs by ELISA method; assay type: cell-based
T2 sequence (P81172 whole entry): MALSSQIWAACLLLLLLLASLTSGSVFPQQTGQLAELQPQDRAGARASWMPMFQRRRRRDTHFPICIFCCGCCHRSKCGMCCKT
Outline: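 Huh7 liver cells were stimulated with BMP7. Inhibition of secreted hepcidin was measured and an IC50 was derived.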

[3] = AUC infinity in Sprague-Dawley rat at 3 mg/kg, po measured upto 24 hrs post dose by LC/MS/MS analysis; assay type: ADME, organism-based; design: time < 24 hrs, dose 3 mg/kg, route po; settings: in vivo
Activin receptor type-1 [4] = molecular target: T1, Activin receptor type-1; test: Inhibition of ALK2 in human HeLa cells assessed as reduction in BMP-7 induced SMAD1 phosphorylation incubated for 1 hr followed BMP-7 stimulation for 30 mins by HTRF assay; assay type: cell-based
Outline: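 HeLa cells were stimulated with BMP7. Inhibition of BMP7-induced SMAD1 phosphorylation was read by HTRF and an IC50 was derived.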

[5] = Protein binding in human plasma assessed as free fraction measured after 2 hrs by LC-MS/MS analysis; assay type: ADME, cell-free
[6] = Half life in Sprague-Dawley rat at 3 mg/kg, po or 1 mg/kg, iv measured upto 24 hrs post dose by LC/MS/MS analysis; assay type: ADME, organism-based; settings: in vivo
[7] = Cmax in Sprague-Dawley rat at 3 mg/kg, po measured upto 24 hrs post dose by LC/MS/MS analysis; assay type: ADME, organism-based; design: dose 3 mg/kg, time < 24 hrs, route po; settings: in vivo
[8] = Oral bioavailability in Sprague-Dawley rat at 3 mg/kg measured upto 24 hrs post dose by LC/MS/MS analysis; assay type: ADME, organism-based; settings: in vivo
[9] = Metabolic stability in human liver microsomes assessed as intrinsic clearance at 1uM and measured upto 30 mins in presence of NADPH by LC/MS analysis; assay type: ADME, Microsome; settings: read-out: CLH (converted)
[10] = Volume of distribution at steady state in Sprague-Dawley rat at 3 mg/kg, po or 1 mg/kg, iv measured upto 24 hrs post dose by LC/MS/MS analysis; assay type: ADME, organism-based; settings: in vivo
Mus musculus = test: In vivo inhibition of ALK2 in C57BL/6 mouse assessed as reduction in hepcidin level in plasma at 10 mg/kg, po measured after 24 hrs post dose; assay type: functional, organism-based
Cytochrome P450 2B6 = molecular target: T3, Cytochrome P450 2B6 (Homo sapiens, UniProt P20813); test: Inhibition of CYP2B6 (unknown origin); assay type: ADME
T3 sequence (P20813 whole entry): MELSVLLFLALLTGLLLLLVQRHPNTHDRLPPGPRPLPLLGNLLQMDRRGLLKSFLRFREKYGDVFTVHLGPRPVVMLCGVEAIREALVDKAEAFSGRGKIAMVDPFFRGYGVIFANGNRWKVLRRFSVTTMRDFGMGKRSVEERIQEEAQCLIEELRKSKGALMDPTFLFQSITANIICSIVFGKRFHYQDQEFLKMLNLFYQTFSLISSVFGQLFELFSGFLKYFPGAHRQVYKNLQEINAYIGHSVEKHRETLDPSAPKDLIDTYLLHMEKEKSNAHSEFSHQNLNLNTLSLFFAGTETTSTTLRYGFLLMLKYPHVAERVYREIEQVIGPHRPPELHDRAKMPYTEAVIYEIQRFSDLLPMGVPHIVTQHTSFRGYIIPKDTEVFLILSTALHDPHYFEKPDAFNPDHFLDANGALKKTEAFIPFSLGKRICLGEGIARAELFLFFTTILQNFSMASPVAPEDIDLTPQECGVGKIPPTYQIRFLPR

[11] = AUC (0 to 24 hrs) in C57BL/6 mouse plasma at 10 mg/kg, po; assay type: ADME, organism-based; design: time < 24 hr, dose 10 mg/kg, route po
Outline: (§1)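 Female C57BL/6 mice were given a single oral dose of 10 mg/kg. Compound concentrations in liver and plasma were measured, and AUC was calculated over 0–24 h.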

Cytochrome P450 2D6 = Cytochrome P450 2D6 (Homo sapiens, UniProt P10635); test: Inhibition of CYP2D6 (unknown origin); assay type: ADME
Chain of Cytochrome P450 2D6 (P10635 whole entry): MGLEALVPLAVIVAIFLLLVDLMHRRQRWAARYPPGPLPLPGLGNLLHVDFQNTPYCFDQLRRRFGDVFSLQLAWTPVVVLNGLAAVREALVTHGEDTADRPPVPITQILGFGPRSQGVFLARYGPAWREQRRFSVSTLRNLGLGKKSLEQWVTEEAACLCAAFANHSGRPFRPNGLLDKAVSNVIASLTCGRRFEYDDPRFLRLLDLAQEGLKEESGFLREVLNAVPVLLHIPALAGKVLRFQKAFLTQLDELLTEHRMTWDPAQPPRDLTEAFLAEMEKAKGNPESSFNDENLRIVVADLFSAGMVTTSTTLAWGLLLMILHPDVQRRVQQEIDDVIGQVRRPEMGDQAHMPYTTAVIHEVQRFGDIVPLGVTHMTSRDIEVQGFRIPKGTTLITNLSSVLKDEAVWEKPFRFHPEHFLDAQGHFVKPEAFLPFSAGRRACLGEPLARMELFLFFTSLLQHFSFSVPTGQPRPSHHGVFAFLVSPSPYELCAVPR

[12] = In vivo inhibition of ALK2 in C57BL/6 mouse assessed as reduction in hepcidin level in plasma at 10 mg/kg, po measured after 4 hrs post dose relative to control; assay type: functional
Cytochrome P450 2C19 = Cytochrome P450 2C19 (Homo sapiens, UniProt P33261); test: Inhibition of CYP2C19 (unknown origin); assay type: ADME
Chain of Cytochrome P450 2C19 (P33261 whole entry): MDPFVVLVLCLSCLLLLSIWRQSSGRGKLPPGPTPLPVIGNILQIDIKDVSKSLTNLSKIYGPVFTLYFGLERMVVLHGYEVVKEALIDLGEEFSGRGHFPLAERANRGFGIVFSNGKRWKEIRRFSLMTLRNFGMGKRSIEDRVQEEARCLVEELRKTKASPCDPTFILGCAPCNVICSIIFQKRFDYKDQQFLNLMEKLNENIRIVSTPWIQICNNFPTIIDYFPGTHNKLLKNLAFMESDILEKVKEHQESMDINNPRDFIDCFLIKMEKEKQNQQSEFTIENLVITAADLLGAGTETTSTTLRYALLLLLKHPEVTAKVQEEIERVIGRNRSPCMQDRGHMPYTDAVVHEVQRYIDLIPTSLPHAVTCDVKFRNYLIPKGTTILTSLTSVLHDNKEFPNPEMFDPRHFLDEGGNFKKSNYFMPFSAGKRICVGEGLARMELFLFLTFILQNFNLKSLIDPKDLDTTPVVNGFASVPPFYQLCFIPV

Cytochrome P450 2C9 = Cytochrome P450 2C9 (Homo sapiens, UniProt P11712); test: Inhibition of CYP2C9 (unknown origin); assay type: ADME
Chain of Cytochrome P450 2C9 (P11712 whole entry): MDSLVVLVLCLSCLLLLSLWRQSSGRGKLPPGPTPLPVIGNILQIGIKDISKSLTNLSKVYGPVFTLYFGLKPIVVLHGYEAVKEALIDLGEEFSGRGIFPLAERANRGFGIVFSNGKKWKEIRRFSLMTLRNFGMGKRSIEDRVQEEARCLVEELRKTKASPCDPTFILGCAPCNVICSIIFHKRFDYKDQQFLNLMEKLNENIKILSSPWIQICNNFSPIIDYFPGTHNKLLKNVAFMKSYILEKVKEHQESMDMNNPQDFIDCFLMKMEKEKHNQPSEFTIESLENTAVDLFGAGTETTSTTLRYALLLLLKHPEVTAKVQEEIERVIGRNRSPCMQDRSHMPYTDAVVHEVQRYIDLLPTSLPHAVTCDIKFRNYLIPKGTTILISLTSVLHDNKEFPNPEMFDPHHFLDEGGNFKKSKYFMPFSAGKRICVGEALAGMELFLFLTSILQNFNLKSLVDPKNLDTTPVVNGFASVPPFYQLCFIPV

Cytochrome P450 3A4 = Cytochrome P450 3A4 (Homo sapiens, UniProt P08684); test: Inhibition of CYP3A4 (unknown origin); assay type: ADME
Chain of Cytochrome P450 3A4 (P08684 whole entry): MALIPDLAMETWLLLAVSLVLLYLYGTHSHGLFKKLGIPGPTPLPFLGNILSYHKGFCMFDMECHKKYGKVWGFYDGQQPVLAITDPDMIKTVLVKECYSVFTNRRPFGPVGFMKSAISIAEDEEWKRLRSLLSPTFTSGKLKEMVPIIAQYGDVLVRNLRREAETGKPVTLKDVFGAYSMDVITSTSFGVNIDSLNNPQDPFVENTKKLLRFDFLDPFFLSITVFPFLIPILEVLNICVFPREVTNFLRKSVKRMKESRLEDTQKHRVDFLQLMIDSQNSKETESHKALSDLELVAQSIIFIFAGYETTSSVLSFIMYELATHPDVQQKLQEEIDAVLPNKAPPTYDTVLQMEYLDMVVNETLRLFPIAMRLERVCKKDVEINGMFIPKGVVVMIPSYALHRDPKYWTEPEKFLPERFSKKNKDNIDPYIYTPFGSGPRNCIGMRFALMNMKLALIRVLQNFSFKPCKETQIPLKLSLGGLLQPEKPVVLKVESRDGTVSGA

hERG (KCNH2) = hERG (KCNH2) (Homo sapiens, UniProt Q12809); test: Inhibition of human ERG at 1 uM by patch clamp assay relative to control; assay type: toxicity
Chain of hERG (KCNH2) (Q12809 whole entry): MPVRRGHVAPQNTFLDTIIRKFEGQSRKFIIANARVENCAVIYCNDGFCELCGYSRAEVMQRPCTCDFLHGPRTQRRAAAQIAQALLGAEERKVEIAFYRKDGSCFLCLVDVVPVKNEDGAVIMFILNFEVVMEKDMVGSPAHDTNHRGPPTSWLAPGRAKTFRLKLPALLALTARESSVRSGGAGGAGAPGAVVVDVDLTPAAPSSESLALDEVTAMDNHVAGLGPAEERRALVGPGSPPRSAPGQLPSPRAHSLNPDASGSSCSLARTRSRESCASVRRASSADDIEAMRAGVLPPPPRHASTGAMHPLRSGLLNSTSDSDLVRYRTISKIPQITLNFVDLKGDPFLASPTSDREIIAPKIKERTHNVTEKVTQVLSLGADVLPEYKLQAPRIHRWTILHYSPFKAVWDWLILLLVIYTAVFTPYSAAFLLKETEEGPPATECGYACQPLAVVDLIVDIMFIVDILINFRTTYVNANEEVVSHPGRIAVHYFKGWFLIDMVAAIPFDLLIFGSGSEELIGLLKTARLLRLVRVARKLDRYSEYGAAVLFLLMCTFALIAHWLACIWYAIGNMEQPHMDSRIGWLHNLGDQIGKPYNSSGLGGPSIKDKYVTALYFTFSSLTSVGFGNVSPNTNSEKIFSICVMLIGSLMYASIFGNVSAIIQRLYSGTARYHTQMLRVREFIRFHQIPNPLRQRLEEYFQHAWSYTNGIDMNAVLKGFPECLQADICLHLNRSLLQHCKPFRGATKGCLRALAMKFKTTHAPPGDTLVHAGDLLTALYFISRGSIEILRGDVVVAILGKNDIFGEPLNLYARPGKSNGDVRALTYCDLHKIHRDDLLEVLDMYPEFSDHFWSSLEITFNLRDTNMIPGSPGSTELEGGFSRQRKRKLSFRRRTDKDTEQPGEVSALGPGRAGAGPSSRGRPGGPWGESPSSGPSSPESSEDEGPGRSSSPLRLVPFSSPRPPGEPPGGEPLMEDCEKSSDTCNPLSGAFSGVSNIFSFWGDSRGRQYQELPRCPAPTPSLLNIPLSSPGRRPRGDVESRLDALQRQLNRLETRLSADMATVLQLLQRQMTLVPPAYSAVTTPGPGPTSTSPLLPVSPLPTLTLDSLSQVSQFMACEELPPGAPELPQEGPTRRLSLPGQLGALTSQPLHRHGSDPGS
Outline: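 hERG activity was tested by patch clamp at 1 μM and expressed as percent inhibition.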

[13] = AUC (0 to 24 hrs) in C57BL/6 mouse liver at 10 mg/kg, po; assay type: ADME, organism-based; design: time < 24 hr, dose 10 mg/kg, route po; outline: as §1
Cytochrome P450 1A2 = molecular target: T4, Cytochrome P450 1A2 (Homo sapiens, UniProt P05177); test: Inhibition of CYP1A2 (unknown origin); assay type: ADME
T4 sequence (P05177 whole entry): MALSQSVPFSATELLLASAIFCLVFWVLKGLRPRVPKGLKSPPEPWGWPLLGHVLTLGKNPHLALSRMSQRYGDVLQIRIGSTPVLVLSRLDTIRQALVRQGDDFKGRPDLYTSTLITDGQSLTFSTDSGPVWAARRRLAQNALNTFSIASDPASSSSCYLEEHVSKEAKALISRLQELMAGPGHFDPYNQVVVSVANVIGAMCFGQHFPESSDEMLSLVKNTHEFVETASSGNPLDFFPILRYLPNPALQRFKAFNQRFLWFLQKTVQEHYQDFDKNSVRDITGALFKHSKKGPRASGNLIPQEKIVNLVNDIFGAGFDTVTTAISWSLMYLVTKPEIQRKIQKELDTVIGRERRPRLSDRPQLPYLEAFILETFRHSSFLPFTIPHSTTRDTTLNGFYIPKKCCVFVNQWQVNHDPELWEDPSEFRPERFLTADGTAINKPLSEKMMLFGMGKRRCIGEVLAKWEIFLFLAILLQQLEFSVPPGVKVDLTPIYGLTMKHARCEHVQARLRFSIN

Cytochrome P450 2C8 = molecular target: T5, Cytochrome P450 2C8 (Homo sapiens, UniProt P10632); test: Inhibition of CYP2C8 (unknown origin); assay type: ADME
T5 sequence (P10632 whole entry): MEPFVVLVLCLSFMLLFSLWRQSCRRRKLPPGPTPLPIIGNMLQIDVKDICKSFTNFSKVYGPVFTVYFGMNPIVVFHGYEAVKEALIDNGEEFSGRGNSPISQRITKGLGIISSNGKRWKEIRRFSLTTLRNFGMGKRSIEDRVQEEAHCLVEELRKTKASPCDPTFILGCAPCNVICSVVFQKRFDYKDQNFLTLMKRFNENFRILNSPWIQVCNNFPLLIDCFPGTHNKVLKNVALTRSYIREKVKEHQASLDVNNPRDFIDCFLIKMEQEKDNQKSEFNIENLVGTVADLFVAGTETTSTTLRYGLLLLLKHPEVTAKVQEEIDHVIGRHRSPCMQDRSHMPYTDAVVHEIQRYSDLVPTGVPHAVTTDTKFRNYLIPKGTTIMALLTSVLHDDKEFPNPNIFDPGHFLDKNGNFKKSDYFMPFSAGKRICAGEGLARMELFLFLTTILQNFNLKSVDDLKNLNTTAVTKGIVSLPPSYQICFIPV

IC50 (Activin receptor type-1 [1]) [nM]	IC50 (Hepcidin) [nM]	AUC(0-inf) [3] [µM·h]	IC50 (Activin receptor type-1 [4]) [nM]	fraction unbound at 2 h [5]	half-life [6] [h]	Cmax [7] [nM]	bioavailability [8] [%]	CLint scaled at 1 µM [9] [mL/min/kg]	Vdss [10] [L/kg]	Structure (SMILES)	also measured
793										C[C@@H]1CN(c2ccc(-c3n[nH]c4cnc(N5[C@H](C)CNC[C@@H]5C)nc34)cn2)CCN1	
0.85	7.3	0.441	27	0.099	3.1	75	49	15	21.9	COC(=O)N1C[C@@H](C)N(c2ncc3[nH]nc(-c4ccc(N5CCN[C@H](C)C5)nc4)c3n2)[C@@H](C)C1	Papp A→B at 2 h, 50 µM [2]: 0.6 ×10⁻⁶ cm/s
4.9			212							CCOC(=O)N1C[C@@H](C)N(c2ncc3[nH]nc(-c4ccc(N5CCN[C@H](C)C5)nc4)c3n2)[C@@H](C)C1	
2.5			384							C[C@@H]1CN(c2ccc(-c3n[nH]c4cnc(N5[C@H](C)CCC[C@@H]5C)nc34)cn2)CCN1	
23			245							C[C@@H]1CN(c2ccc(-c3n[nH]c4cnc(N5[C@H](C)COC[C@@H]5C)nc34)cn2)CCN1	

Continued, molecule first:

Structure (SMILES)	IC50 (Activin receptor type-1 [1]) [nM]	IC50 (Hepcidin) [nM]	AUC(0-inf) [3] [µM·h]	IC50 (Activin receptor type-1 [4]) [nM]	fraction unbound at 2 h [5]	half-life [6] [h]	Cmax [7] [nM]	bioavailability [8] [%]	CLint scaled at 1 µM [9] [mL/min/kg]	Vdss [10] [L/kg]	also measured
C[C@@H]1CN(c2ccc(-c3n[nH]c4ccc(N5CCCCC5)nc34)cn2)CCN1	95			> 3000							
C[C@@H]1CN(c2ccc(-c3n[nH]c4cnc(N5[C@H](C)CN(C(=O)N6CCCC6)C[C@@H]5C)nc34)cn2)CCN1		28	0.669		0.043	3.8	151	46	18.3	9.2	
COC(=O)N1C[C@@H](C)N(c2ncc3[nH]nc(-c4ccc(N5CCN(C)CC5)cc4)c3n2)[C@@H](C)C1	0.98	34	4.05	61	0.043	5.7	434	85	16.7	7.6	inhibition (Mus musculus): Active; Papp A→B at 2 h, 50 µM [2]: 4.5 ×10⁻⁶ cm/s; IC50 (Cytochrome P450 2B6): > 25000 nM; AUC(0-t) at 24 h [11]: 26.2 µM·h; IC50 (Cytochrome P450 2D6): > 25000 nM; inhibition in vivo at 10 mg/kg [12]: 80%; IC50 (Cytochrome P450 2C19): > 25000 nM; IC50 (Cytochrome P450 2C9): > 25000 nM; IC50 (Cytochrome P450 3A4): > 25000 nM; inhibition at 1 µM (hERG (KCNH2)): < 1%; AUC(0-t) at 24 h [13]: 376 µM·h; IC50 (Cytochrome P450 1A2): > 25000 nM; IC50 (Cytochrome P450 2C8): > 25000 nM
